From ChEMBL document CHEMBL1124395, “Studies on bioactive compounds. 13. Synthesis and lack of growth-inhibitory properties of cyclohexane-1,2,4-triol 1,2-diesters, which resemble ring C of the phorbol ester molecule” (J Med Chem, 1989)

How the values were obtained:
[1] = Concentration which cause half-maximal Lactate dehydrogenase release in […]
How it was run: (§1)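 A549 cells (1 × 10^5/well) exposed 24 h to compound in medium with only 1% fetal calf serum; diacylglycerols added 3 times at 6-hourly intervals. Supernatant briefly centrifuged and kept on ice, then LDH activity read spectrophotometrically. Maximal releasable LDH came from control cells lysed with 1% Triton X-100. Half-maximal release was obtained by linear regression of the linear part of curves (≥5 concentrations, four experiments).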

Homo sapiens = species on record: Homo sapiens; assay: Concentration which cause half-maximal growth inhibition of human A549 lung carcinoma cell line; assay type: functional
How it was run: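 A549 human lung carcinoma cells ((2-5) × 10^4/well) grown in Ham's F12 with 10% fetal calf serum under 95% air/5% CO2 with compound for 4-5 days, until controls were confluent. Medium and compound were renewed every 2 days; diacylglycerols were added three times daily at 6-h intervals for 3 days. Final DMSO was ≤0.5%. Cells were trypsinised and counted by hemocytometer or Coulter counter. The 50% growth-inhibitory concentration was taken by linear regression (≥5 concentrations, four experiments).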

[2] = Concentration which cause half-maximal Lactate dehydrogenase in […]; how it was run: as §1

Row | Structure (SMILES) | LC50 [1] [µM] | IC50 (Homo sapiens) [µM] | LC50 [2] [µM]
1 | CCCCCCCCCCCCCC(=O)O[C@@]12[C@H](OC(C)=O)[C@@H](C)[C@@]3(O)[C@@H](C=C(CO)C[C@]4(C)C(=O)C(C)=C[C@@H]34)[C@@H]1C2(C)C | > 1 |  | 
2 | CCCCCCCC/C=C\CCCCCCCC(=O)OCC(CO)OC(C)=O (stereo unspecified) | 75 | 70 | 
3 | CCCCCCCC(=O)O[C@@H]1CC[C@H](O)C[C@H]1OC(=O)CCCCCCC |  | 43 | 36
4 | CCCCCCCC(=O)OC[C@@H](CO)OC(=O)CCCCCCC |  | 44 | 56
5 | CCCCCCCC(=O)O[C@H]1CC[C@H](O)C[C@@H]1OC(=O)CCCCCCC |  | 58 | 46
6 | CCCCCCCC(=O)O[C@H]1CC[C@H](O)C[C@H]1OC(=O)CCCCCCC | 31 | 49 | 
